Assay results published in ChEMBL document CHEMBL1817589, “Synthesis and antibacterial activity of C2-symmetric binaphthyl scaffolded amino acid derivatives” (2011).
Converted amounts (≈) assume the structure as drawn.

Key:
Staphylococcus aureus [1] = experiment: Antibacterial activity against Staphylococcus aureus; format: functional
Enterococcus faecium [2] = experiment: Antibacterial activity against vancomycin-resistant Enterococcus faecium isolate 243; format: functional
Outline: (§1)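 Wild-type and clinical E. faecium isolates were grown in Enterococcosal broth. Overnight stationary-phase cultures were diluted 1:1000 into fresh medium and incubated with two-fold compound dilutions (seven concentrations) overnight at 37 °C in 96-well plates. The MIC was recorded as the […], and values were rounded.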

Enterococcus faecium [3] = experiment: Antibacterial activity against vancomycin-resistant Enterococcus faecium isolate 820; format: functional; outline: as §1
Staphylococcus aureus [4] = experiment: Antibacterial activity against vancomycin-sensitive Staphylococcus aureus ATCC 6538P; format: functional
Enterococcus faecium [5] = experiment: Antibacterial activity against vancomycin-resistant Enterococcus faecium isolate 449; format: functional; outline: as §1
Enterococcus faecium [6] = experiment: Antibacterial activity against vancomycin-sensitive Enterococcus faecium isolate 987
[7] = Enterococcus faecium, isolate 243, read-out: MIC
[8] = Staphylococcus aureus, ATCC 6538P, read-out: MIC

Row | SMILES | MIC (Staphylococcus aureus [1]) | MIC (Enterococcus faecium [2]; [7]) | MIC (Enterococcus faecium [3]) | MIC (Staphylococcus aureus [4]; [8]) | MIC (Enterococcus faecium [5]) | MIC (Enterococcus faecium [6]) | MIC (Enterococcus faecium [2]) | MIC (Staphylococcus aureus [4])
1 | C=CCOc1ccc2ccccc2c1-c1c(OCC(=O)N[C@H](CCCCN)C(=O)N[C@H](CCCNC(=N)N)C(=O)N[C@@H](CC=C)C(=O)OCc2ccccc2)ccc2ccccc12 | 2 µM (≈ 1.71 µg/mL) | – | – | – | – | – | – | –
2 | NCCCC[C@@H](NC(=O)CCCOc1ccc2ccccc2c1-c1c(OCCCC(=O)N[C@H](CCCCN)C(=O)OCc2ccccc2)ccc2ccccc12)C(=O)OCc1ccccc1 | – | 129 µM (≈ 115 µg/mL) | 65 µM (≈ 58.2 µg/mL) | 4 µM (≈ 3.58 µg/mL) | 65 µM (≈ 58.2 µg/mL) | 129 µM (≈ 115 µg/mL) | – | –
3 | N=C(N)NCCCC[C@@H](NC(=O)CCCOc1ccc2ccccc2c1-c1c(OCCCC(=O)N[C@H](CCCCNC(=N)N)C(=O)OCc2ccccc2)ccc2ccccc12)C(=O)OCc1ccccc1 | – | 59 µM (≈ 57.8 µg/mL) | 59 µM (≈ 57.8 µg/mL) | 4 µM (≈ 3.92 µg/mL) | 59 µM (≈ 57.8 µg/mL) | 119 µM (≈ 117 µg/mL) | – | –
4 | NCCCC[C@@H](NC(=O)CCCOc1ccc2ccccc2c1-c1c(OCCCC(=O)N[C@H](CCCCN)C(=O)OCc2ccccn2)ccc2ccccc12)C(=O)OCc1ccccn1 | – | > 129 µM | > 129 µM | 129 µM (≈ 116 µg/mL) | > 129 µM | > 129 µM | – | –
5 | C=CCc1cc2ccccc2c(-c2c(OC)c(CC(NC(C)=O)C(=O)N[C@H](CCCNC(=N)N)C(=O)N[C@@H](CC=C)C(=O)OC)cc3ccccc23)c1OC (some centres undefined) | 2 µM (≈ 1.5 µg/mL) | – | – | – | – | – | – | –
6 | CN[C@H](CC(C)C)C(=O)N[C@H]1C(=O)N[C@@H](CC(N)=O)C(=O)N[C@H]2C(=O)N[C@H]3C(=O)N[C@H](C(=O)N[C@H](C(=O)O)c4cc(O)cc(O)c4-c4cc3ccc4O)[C@H](O)c3ccc(c(Cl)c3)Oc3cc2cc(c3O[C@@H]2O[C@H](CO)[C@@H](O)[C@H](O)[C@H]2O[C@H]2C[C@](C)(N)[C@H](O)[C@H](C)O2)Oc2ccc(cc2Cl)[C@H]1O [VANCOMYCIN] | – | 1 µM (≈ 1.45 µg/mL) | > 86 µM | 1 µM (≈ 1.45 µg/mL) | 43 µM (≈ 62.3 µg/mL) | < 1 µM | – | –
7 | Cl.Cl.N=C(N)NCCC[C@@H](NC(=O)CCCOc1ccc2ccccc2c1-c1c(OCCCC(=O)N[C@H](CCCNC(=N)N)C(=O)OCc2ccccc2)ccc2ccccc12)C(=O)OCc1ccccc1 (stereo in doubt; 22) | – | – | – | – | – | – | 31 µM | 4 µM
8 | N=C(N)NCCC[C@@H](NC(=O)CCCOc1ccc2ccccc2c1-c1c(OCCCC(=O)N[C@H](CCCNC(=N)N)C(=O)OCc2ccccn2)ccc2ccccc12)C(=O)OCc1ccccn1 | – | > 122 µM | > 122 µM | 15 µM (≈ 14.3 µg/mL) | > 122 µM | > 122 µM | – | –
9 | C=CCOc1ccc2ccccc2c1-c1c(OCCCC(=O)N[C@H](CCCNC(=N)N)C(=O)OCc2ccccc2)ccc2ccccc12 | 5 µM (≈ 3.29 µg/mL) | – | – | – | – | – | – | –
10 | NCCCC[C@@H](NC(=O)CCCOc1ccc2ccccc2c1-c1c(OCCCC(=O)N[C@H](CCCCN)C(=O)OCc2cccc3ccccc23)ccc2ccccc12)C(=O)OCc1cccc2ccccc12 | – | > 117 µM | 59 µM (≈ 58.7 µg/mL) | 7 µM (≈ 6.97 µg/mL) | 117 µM (≈ 116 µg/mL) | 117 µM (≈ 116 µg/mL) | – | –
11 | N=C(N)NCCC[C@@H](NC(=O)CCCOc1ccc2ccccc2c1-c1c(OCCCC(=O)N[C@H](CCCNC(=N)N)C(=O)NCc2ccccc2)ccc2ccccc12)C(=O)NCc1ccccc1 | – | 61 µM (≈ 57.9 µg/mL) | 122 µM (≈ 116 µg/mL) | 2 µM (≈ 1.9 µg/mL) | 61 µM (≈ 57.9 µg/mL) | 122 µM (≈ 116 µg/mL) | – | –
12 | N=C(N)NCCC[C@@H](NC(=O)CCCOc1ccc2ccccc2c1-c1c(OCCCC(=O)N[C@H](CCCNC(=N)N)C(=O)OCc2ccccc2)ccc2ccccc12)C(=O)OCc1ccccc1 (stereo in doubt; 21) | – | 61 µM (≈ 58 µg/mL) | 31 µM (≈ 29.5 µg/mL) | 2 µM (≈ 1.9 µg/mL) | 31 µM (≈ 29.5 µg/mL) | 31 µM (≈ 29.5 µg/mL) | – | –
13 | COC(=O)[C@@H](CCCCN)NC(=O)CCCOc1ccc2ccccc2c1-c1c(OCCCC(=O)N[C@H](CCCCN)C(=O)OC)ccc2ccccc12 | – | – | – | > 153 µM | – | – | – | –
14 | COC(=O)[C@@H](CCCNC(=N)N)NC(=O)CCCOc1ccc2ccccc2c1-c1c(OCCCC(=O)N[C@H](CCCNC(=N)N)C(=O)OC)ccc2ccccc12 | – | – | > 143 µM | 18 µM (≈ 14.4 µg/mL) | > 143 µM | – | – | –
15 | N=C(N)NCCCC[C@@H](NC(=O)CCCOc1ccc2ccccc2c1-c1c(OCCCC(=O)N[C@H](CCCCNC(=N)N)C(=O)OCc2cccc3ccccc23)ccc2ccccc12)C(=O)OCc1cccc2ccccc12 | – | > 109 µM | 54 µM (≈ 58.3 µg/mL) | 7 µM (≈ 7.56 µg/mL) | 109 µM (≈ 118 µg/mL) | > 108 µM | – | –
